Drawing on ChEMBL document CHEMBL3352791, “Thioaryl naphthylmethanone oxime ether analogs as novel anticancer agents” (J Med Chem, 2014), this text covers Activity and inhibition for two molecules.

Molecules are shown by their SMILES. Activity calls are given as the source filed them. The rule behind the calls is not given here.

The test system of data set [1] is MCF7. The data set can be described thus: Cell cycle arrest in human […] cells assessed as accumulation at G1 phase at 7.5 uM by propidium iodide staining by FACS analysis (reference value: 62.88%). The class given is functional. On the technique in general: In flow cytometry, cells or beads pass a laser one at a time.
Data set [2] concerns MDA-MB-231. The experiment in a line: Cell cycle arrest in human […] cells assessed as accumulation at subG1 phase at 7.5 uM by propidium iodide staining by FACS analysis (reference value: 0.3%). The format is functional.
The subject of data set [3] is Mus musculus. The experiment in a line: Toxicity in human MCF7 cells xenografted in NIH-3 mouse assessed as changed in body weight at 8 mg/kg, po for 29 days relative to control. The class given is organism-based. The arrangement: dose 8 mg/kg, route oral. As to conditions: in vivo, 696 h.
The test system of data set [4] is Mus musculus. The experiment in a line: Toxicity in human MCF7 cells xenografted in NIH-3 mouse assessed as changed in body weight at 16 mg/kg, po for 29 days relative to control. The class given is organism-based. The arrangement: dose 16 mg/kg, route oral. As to conditions: in vivo, 696 h. Background: In xenograft studies the graft and the host belong to different species.

In data set [5] the target is Platelet-derived growth factor receptor beta (Homo sapiens) (UniProt P09619). The experiment in a line: Inhibition of PDGFRbeta (unknown origin) at 10 uM. The method, boiled down: (§1)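 Cell-free kinase profiling was run as a standard 33P-ATP-based in vitro kinase assay.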
Platelet-derived growth factor receptor beta (Homo sapiens), sequence (P09619 whole entry): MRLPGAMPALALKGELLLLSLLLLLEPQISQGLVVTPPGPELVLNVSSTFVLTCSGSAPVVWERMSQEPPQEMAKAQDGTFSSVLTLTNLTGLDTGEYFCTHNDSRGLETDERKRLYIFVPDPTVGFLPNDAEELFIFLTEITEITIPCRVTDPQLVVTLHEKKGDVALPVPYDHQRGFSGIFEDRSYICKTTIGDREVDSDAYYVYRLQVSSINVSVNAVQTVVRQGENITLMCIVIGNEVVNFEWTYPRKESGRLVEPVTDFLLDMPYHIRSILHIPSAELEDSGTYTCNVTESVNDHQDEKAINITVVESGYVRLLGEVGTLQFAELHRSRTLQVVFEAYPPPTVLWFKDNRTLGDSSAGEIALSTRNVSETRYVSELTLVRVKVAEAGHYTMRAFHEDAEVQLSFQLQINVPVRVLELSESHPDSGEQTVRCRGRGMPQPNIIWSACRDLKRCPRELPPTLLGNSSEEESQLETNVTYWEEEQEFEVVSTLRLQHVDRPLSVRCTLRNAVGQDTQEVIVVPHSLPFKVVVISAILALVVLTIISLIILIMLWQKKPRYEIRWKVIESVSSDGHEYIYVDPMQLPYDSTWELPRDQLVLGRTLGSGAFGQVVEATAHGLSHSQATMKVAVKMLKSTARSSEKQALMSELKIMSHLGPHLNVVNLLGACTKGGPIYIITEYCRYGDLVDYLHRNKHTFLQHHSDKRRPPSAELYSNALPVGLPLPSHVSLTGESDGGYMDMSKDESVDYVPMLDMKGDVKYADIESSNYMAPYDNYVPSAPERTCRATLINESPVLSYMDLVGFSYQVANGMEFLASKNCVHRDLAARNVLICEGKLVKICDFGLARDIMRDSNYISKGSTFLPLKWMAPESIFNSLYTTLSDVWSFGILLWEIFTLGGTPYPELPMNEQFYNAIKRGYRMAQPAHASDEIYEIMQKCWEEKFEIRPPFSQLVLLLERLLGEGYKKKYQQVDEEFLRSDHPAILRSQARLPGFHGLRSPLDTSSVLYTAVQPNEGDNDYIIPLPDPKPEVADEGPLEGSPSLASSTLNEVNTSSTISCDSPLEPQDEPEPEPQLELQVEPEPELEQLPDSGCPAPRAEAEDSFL
Data set [6] has as its target Mast/stem cell growth factor receptor Kit (Homo sapiens) (UniProt P10721). The data set can be described thus: Inhibition of cKit (unknown origin) at 10 uM. In a few lines: as §1
In data set [7] the test system is MDA-MB-231. The data set can be described thus: Induction of cAMP level in human MDA-MB-231 cells at 0.1 to 25 uM in presence of forskolin. The format is functional, cell-based. In a few lines: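 MDA-MB-231 cells serum-starved for 4 h, treated with 500μM IBMX for 30 min, then exposed to compound for a further 30 min. Cellular cAMP read by HTRF kit.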
For data set [8], the target named is Phosphodiesterase 6 (Homo sapiens) (UniProt Q13956+P18545+P35913+O43924+P16499+P51160). The experiment in a line: Inhibition of PDE6AB (unknown origin) activity at 1 to 10 uM. The format is protein assay. In a few lines:
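PDE6AB activity was measured by radiometric assay, a modification of the Thompson and Appleman two-step method. Sildenafil 1µM served as reference standard.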

The target in data set [9] is High affinity cGMP-specific 3',5'-cyclic phosphodiesterase 9A (Homo sapiens) (UniProt O76083). The data set can be described thus: Inhibition of PDE9A1 (unknown origin) activity at 1 to 10 uM. In a few lines: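 Recombinant PDE isoform activity was read by fluorescence polarization. A binding reagent complexes with the nucleotide monophosphate that the phosphodiesterase generates from cAMP/cGMP, and this raises the polarization of the labelled substrate. Reference standards were PDE1A3 10µM IBMX, PDE2A3 1nM BAY 60-7550, PDE3CAT 1µM cilostazol, PDE4CAT rolipram, PDE5CAT 0.1µM sildenafil, PDE7A […], PDE8A1 10µM BRL-50481, PDE9A1 1µM SB 36216 and PDE11A1 dipyridamole.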
High affinity cGMP-specific 3',5'-cyclic phosphodiesterase 9A (Homo sapiens), sequence (O76083 whole entry, canonical isoform): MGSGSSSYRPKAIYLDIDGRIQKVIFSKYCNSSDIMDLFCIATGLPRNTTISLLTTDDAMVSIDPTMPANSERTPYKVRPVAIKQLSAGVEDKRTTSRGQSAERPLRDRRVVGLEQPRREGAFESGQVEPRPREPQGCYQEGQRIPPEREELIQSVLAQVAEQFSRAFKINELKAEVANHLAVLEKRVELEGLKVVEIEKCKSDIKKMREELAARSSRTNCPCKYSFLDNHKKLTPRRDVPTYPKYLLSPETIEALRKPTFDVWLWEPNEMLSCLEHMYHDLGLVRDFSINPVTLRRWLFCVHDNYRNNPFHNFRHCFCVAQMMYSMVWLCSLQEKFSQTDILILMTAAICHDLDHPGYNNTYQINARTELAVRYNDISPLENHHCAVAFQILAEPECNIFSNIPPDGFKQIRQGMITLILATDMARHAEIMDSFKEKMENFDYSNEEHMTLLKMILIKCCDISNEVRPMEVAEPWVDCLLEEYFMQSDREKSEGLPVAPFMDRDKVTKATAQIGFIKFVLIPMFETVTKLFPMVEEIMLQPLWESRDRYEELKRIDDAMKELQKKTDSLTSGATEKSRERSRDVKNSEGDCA

Data set [10] addresses cAMP and cAMP-inhibited cGMP 3',5'-cyclic phosphodiesterase 10A (Homo sapiens) (UniProt Q9Y233). The experiment in a line: Inhibition of PDE10A1 (unknown origin) activity at 1 to 10 uM.
The test system of data set [11] is MDA-MB-231. The experiment in a line: Induction of apoptosis in human […] cells assessed as caspase 3 activation at 2.5 to 7.5 uM by Caspase-Glo assay. The class given is functional, cell-based. In a few lines: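 Caspase-8, -9 and -3 activities measured with Caspase-Glo 8, 9 and 3 kits; mean ± SEM from three independent experiments.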
The subject of data set [12] is MDA-MB-231. The data set can be described thus: Cytotoxicity against human […] cells assessed as cell viability at 5 uM by MTT assay in presence of z-LEHD-FMK caspase-9 inhibitor. The class given is functional, cell-based. In a few lines:
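Cells seeded 1×10^4/well in DMEM with 10% FBS, adhered overnight, serum-starved 4 h; pre-incubated 2 h with Z-IETD-FMK or Z-LEHD-FMK (10µM each), then 5μM compound for a further 24 h; viability by MTT.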

In data set [13] the test system is MDA-MB-231. The experiment in a line: Inhibition of MTA expression in human MDA-MB-231 cells at 1 uM after 24 hrs by qPCR analysis. The class given is functional, cell-based. The method, boiled down: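 MDA-MB-231 cells treated at 1µM. Transcript levels measured by qPCR with GAPDH as internal control.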
The test system of data set [14] is MDA-MB-231. The data set can be described thus: Inhibition of mammosphere formation in human MDA-MB-231 cells at 5 to 20 uM after 8 days. The class given is functional, cell-based. The method, boiled down:
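Single cells were plated in ultralow-attachment plates at 100,000 viable cells/ml for primary culture and 5,000 cells/ml for passages. Spheres formed over 7–10 days in serum-free MEBM containing compound, with salinomycin as comparator. Primary spheres were trypsin-dissociated for serial passage. Sphere number was counted manually and verified by two independent observers blinded to treatment.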

Data set [15] has as its system MCF7. The experiment in a line: Inhibition of IGF1 expression in human MCF7 cells at 5 uM by ELISA. The class given is functional, cell-based. (In general: ELISA stands for enzyme-linked immunosorbent assay.)
Data set [16] concerns MDA-MB-231. The data set can be described thus: Inhibition of TGFbeta expression in human MDA-MB-231 cells at 5 uM by ELISA. The format is functional, cell-based.
Data set [17] addresses Epidermal growth factor receptor (Homo sapiens) (UniProt P00533). The experiment in a line: Inhibition of EGF-induced EGFR phosphorylation at Tyr1045 in human MDA-MB-231 cells at 1 uM by ELISA. The format is cell-based.
Data set [18] shares this target. The experiment in a line: Inhibition of EGF-induced EGFR2 phosphorylation in human MDA-MB-231 cells at 1 uM by ELISA. The class given is cell-based. The method, boiled down: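 MDA-MB-231 cells pretreated 1 h in serum-free medium, then EGF-stimulated for 15 min and lysed. Equal lysate protein (Bradford) assayed by ELISA kits for p-EGFR (Tyr1068, Tyr845, Tyr1173) and p-HER2. Absorbance read at 450 nm, normalized to total EGFR or HER2.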

Data set [19] concerns the target T1, Signal transducer and activator of transcription 1-alpha/beta (Homo sapiens) (UniProt P42224).
T1 sequence (whole entry): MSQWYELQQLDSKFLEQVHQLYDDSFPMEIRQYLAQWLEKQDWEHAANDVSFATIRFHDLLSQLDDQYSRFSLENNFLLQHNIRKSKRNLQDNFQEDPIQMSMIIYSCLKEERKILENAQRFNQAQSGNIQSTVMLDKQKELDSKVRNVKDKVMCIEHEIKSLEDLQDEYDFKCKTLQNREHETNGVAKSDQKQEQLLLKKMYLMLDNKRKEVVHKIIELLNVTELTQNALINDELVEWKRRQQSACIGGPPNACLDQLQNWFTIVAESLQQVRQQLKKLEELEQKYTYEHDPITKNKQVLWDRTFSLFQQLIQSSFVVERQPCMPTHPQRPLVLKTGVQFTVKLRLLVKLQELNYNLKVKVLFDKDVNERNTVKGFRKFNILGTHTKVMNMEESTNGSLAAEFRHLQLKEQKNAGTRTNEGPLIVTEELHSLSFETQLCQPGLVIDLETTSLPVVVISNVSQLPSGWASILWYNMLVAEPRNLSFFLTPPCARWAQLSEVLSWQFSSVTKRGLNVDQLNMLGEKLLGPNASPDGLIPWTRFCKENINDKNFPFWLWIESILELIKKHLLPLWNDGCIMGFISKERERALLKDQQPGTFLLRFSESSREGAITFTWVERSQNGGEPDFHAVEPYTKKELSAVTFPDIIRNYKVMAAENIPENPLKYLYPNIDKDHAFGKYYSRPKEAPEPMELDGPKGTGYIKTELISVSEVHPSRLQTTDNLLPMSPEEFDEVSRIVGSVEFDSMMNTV
The experiment in a line: Inhibition of basal level STAT1 phosphorylation in human MDA-MB-231 cells at 1 uM by ELISA. The class given is cell-based.

Epidermal growth factor receptor (Homo sapiens), sequence (P00533 whole entry): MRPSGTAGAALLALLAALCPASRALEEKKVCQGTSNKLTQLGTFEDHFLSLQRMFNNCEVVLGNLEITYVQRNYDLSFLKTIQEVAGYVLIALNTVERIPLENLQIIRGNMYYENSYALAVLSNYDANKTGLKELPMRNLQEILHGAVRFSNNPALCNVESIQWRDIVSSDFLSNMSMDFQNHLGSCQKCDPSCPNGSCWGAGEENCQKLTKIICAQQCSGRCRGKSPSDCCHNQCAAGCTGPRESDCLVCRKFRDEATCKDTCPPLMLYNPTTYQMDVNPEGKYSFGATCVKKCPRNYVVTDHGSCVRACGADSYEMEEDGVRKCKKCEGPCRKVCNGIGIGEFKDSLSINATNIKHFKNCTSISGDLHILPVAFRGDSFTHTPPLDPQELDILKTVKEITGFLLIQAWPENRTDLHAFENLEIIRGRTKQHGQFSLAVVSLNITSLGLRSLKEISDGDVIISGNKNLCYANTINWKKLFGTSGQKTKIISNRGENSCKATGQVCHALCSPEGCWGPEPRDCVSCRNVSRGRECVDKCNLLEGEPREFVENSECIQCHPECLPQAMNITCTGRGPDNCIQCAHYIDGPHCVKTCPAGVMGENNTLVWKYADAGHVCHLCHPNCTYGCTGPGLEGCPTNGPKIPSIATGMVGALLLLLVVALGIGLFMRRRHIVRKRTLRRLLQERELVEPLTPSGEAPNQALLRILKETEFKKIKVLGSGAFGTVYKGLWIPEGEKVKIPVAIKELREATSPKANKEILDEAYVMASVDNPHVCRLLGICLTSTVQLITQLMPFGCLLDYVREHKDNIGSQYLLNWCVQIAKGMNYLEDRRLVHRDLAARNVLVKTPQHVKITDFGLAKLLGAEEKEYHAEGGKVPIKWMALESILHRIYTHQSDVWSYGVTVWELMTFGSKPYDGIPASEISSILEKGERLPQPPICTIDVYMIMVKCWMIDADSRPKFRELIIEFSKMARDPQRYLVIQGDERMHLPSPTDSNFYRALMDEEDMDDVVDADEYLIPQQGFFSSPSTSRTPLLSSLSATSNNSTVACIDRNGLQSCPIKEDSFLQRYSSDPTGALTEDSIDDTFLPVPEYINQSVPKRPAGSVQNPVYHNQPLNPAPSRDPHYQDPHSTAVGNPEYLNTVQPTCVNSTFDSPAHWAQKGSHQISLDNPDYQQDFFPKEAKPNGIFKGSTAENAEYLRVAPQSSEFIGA
Mast/stem cell growth factor receptor Kit (Homo sapiens), sequence (P10721 whole entry): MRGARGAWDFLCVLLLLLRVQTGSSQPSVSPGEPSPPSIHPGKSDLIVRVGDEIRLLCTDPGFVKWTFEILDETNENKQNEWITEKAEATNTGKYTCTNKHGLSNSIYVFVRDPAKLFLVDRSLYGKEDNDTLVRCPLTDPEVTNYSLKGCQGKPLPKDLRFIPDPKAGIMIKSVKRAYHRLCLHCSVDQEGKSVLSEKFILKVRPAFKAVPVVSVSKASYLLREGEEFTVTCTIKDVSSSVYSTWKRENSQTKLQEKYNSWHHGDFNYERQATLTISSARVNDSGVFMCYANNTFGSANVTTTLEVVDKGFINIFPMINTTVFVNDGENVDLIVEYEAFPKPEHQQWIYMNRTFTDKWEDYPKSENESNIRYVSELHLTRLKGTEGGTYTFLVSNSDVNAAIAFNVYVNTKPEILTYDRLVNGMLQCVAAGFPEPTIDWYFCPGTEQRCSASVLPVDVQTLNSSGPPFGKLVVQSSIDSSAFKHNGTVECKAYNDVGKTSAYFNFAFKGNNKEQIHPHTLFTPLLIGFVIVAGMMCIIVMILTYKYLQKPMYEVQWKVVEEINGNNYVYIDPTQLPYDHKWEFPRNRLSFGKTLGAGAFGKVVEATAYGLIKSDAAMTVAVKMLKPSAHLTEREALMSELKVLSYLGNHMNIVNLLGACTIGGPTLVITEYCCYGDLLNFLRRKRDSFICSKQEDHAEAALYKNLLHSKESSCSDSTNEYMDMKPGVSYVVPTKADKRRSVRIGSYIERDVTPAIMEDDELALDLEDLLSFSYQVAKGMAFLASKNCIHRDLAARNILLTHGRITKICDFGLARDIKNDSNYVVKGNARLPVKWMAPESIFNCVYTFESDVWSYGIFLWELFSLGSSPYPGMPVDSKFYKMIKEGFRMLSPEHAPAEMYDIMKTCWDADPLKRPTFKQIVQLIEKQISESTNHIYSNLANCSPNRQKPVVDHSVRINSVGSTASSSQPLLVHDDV
cAMP and cAMP-inhibited cGMP 3',5'-cyclic phosphodiesterase 10A (Homo sapiens), sequence (Q9Y233 whole entry): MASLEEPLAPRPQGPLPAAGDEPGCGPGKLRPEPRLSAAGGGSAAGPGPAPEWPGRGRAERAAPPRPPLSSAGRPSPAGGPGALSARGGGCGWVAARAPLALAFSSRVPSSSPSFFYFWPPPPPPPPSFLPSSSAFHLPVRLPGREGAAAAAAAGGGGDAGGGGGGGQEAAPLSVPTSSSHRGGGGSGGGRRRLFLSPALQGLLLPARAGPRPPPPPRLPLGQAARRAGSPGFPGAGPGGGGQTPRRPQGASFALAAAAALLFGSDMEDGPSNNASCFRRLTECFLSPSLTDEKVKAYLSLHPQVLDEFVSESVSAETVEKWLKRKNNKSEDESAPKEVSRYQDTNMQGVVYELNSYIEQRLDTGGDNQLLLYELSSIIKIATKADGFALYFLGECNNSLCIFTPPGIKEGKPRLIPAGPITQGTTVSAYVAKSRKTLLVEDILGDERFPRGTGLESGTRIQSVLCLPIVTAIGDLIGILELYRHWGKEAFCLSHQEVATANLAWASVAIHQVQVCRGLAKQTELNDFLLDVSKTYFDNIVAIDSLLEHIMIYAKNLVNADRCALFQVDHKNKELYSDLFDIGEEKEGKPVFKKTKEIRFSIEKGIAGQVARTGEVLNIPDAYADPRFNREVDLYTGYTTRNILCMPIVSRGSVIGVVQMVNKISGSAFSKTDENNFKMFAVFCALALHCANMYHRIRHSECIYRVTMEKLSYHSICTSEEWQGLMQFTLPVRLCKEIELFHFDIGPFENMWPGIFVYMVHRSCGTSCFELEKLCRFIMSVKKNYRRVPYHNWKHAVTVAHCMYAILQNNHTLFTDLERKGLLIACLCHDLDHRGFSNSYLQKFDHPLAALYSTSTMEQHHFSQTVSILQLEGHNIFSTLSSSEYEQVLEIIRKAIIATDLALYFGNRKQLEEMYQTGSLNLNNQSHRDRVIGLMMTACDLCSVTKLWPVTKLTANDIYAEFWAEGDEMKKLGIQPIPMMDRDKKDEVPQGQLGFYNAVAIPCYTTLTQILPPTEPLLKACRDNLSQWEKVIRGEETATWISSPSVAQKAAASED

On to `CCN(CC)CCO/N=C(\c1ccc(SC)cc1)c1cccc2ccccc12.O=C(O)C(=O)O`, for which the Activity was 85.99% in data set [1], 0.8% in data set [2], “Non-toxic” in [3] and “Non-toxic” in data set [4].
Turning to `CCN(CC)CCO/N=C(\c1ccc(SC)cc1)c1cccc2ccccc12`, the inhibition result in data set [5], in [6], in [8], in data set [9], in data set [10] and in [15] was “inactive” throughout. In addition, the inhibition entry in data set [16] and in [19] was “inactive” throughout. The outcome in [7] and in data set [11] was Active. For the same molecule, in data set [12], the outcome was inactive. Also, the inhibition result in data set [13], in [14], in [17] and in data set [18] was “Active” in each case.
